Assay results from ChEMBL document CHEMBL3272272, “Photoaffinity labeling of the angiotensin II receptor. 1. Synthesis and biological activities of the labeling peptides” (J Med Chem, 1978).
Non-standard residues stand in square brackets, D forms with d. Residues, ends and D or L forms follow the SMILES beside them. Phe(4-NO2) = N[C@@H](Cc1ccc([N+](=O)[O-])cc1)C(=O)O; Phe(3,5-I2,4-NH2) = Nc1c(I)cc(C[C@H](N)C(=O)O)cc1I; Phe(4-N3) = [N-]=[N+]=Nc1ccc(C[C@H](N)C(=O)O)cc1; Phe(4-N2+) = N#[N+]c1ccc(C[C@H](N)C(=O)O)cc1; Phe(4-NH2) = Nc1ccc(C[C@H](N)C(=O)O)cc1; Sar = CNCC(=O)O

Legend:
Oryctolagus cuniculus [1] = species: Oryctolagus cuniculus; experiment: Relative binding affinity at rabbit angiotensin […] receptor in aorta strips under exclusion of long wavelength UV light relative to control; assay type: tissue-based
[2] = Antagonist activity at rabbit angiotensin […] receptor in aorta strips under exclusion of long wavelength UV light; assay type: tissue-based; conditions: Oryctolagus cuniculus, read-out: pA2 (converted)
Oryctolagus cuniculus [3] = species: Oryctolagus cuniculus; experiment: Agonist activity at rabbit angiotensin […] receptor in aorta strips assessed as peptide concentration required to produce 50% maximal response under exclusion of long wavelength UV light
How it was run: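 Rabbit aorta contractile bioassay. […]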

Oryctolagus cuniculus [4] = species: Oryctolagus cuniculus; experiment: Intrinsic activity at rabbit angiotensin […] receptor in aorta strips under exclusion of long wavelength UV light; assay type: tissue-based
How it was run: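 Intrinsic activity (αE) was determined with the rabbit aorta bioassay.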

Structure (SMILES)	RBA (Oryctolagus cuniculus [1]) [%]	Kb [2] [pM]	pD2 (Oryctolagus cuniculus [3])	Intrinsic activity (Oryctolagus cuniculus [4])
CNCC(=O)N[C@@H](CCCNC(=N)N)C(=O)N[C@H](C(=O)N[C@@H](Cc1ccc(O)cc1)C(=O)N[C@H](C(=O)N[C@@H](Cc1cnc[nH]1)C(=O)N1CCC[C@H]1C(=O)N[C@@H](Cc1ccc([N+](=O)[O-])cc1)C(=O)O)C(C)C)C(C)C	69	372	9.07	0.46
CNCC(=O)N[C@@H](CCCNC(=N)N)C(=O)N[C@H](C(=O)N[C@@H](Cc1ccc(O)cc1)C(=O)N[C@H](C(=O)N[C@@H](Cc1cnc[nH]1)C(=O)N1CCC[C@H]1C(=O)N[C@@H](Cc1cc(I)c(N)c(I)c1)C(=O)O)C(C)C)C(C)C	118	501		0
CNCC(=O)N[C@@H](CCCNC(=N)N)C(=O)N[C@H](C(=O)N[C@@H](Cc1ccc(O)cc1)C(=O)N[C@H](C(=O)N[C@@H](Cc1cnc[nH]1)C(=O)N1CCC[C@H]1C(=O)N[C@@H](Cc1ccc(N)cc1)C(=O)O)C(C)C)C(C)C	37		8.8	1
CNCC(=O)N[C@@H](CCCNC(=N)N)C(=O)N[C@H](C(=O)N[C@@H](Cc1ccc(O)cc1)C(=O)N[C@H](C(=O)N[C@@H](Cc1cnc[nH]1)C(=O)N1CCC[C@H]1C(=O)N[C@@H](Cc1ccc(N=[N+]=[N-])cc1)C(=O)O)C(C)C)C(C)C	31		8.72	1
CNCC(=O)N[C@@H](CCCNC(=N)N)C(=O)N[C@H](C(=O)N[C@@H](Cc1ccc(O)cc1)C(=O)N[C@H](C(=O)N[C@@H](Cc1cnc[nH]1)C(=O)N1CCC[C@H]1C(=O)N[C@@H](Cc1ccc([N+]#N)cc1)C(=O)O)C(C)C)C(C)C	13		8.33	1
CNCC(=O)N[C@@H](CCCNC(=N)N)C(=O)N[C@H](C(=O)N[C@@H](Cc1ccc(O)cc1)C(=O)N[C@H](C(=O)N[C@@H](Cc1cnc[nH]1)C(=O)N1CCC[C@H]1C(=O)N[C@@H](Cc1ccccc1)C(=O)O)C(C)C)C(C)C (H-[Sar]RVYVHPF-OH)			9.23	1
CNCC(=O)N[C@@H](CCCNC(=N)N)C(=O)N[C@H](C(=O)N[C@@H](Cc1cc(I)c(N)c(I)c1)C(=O)N[C@H](C(=O)N[C@@H](Cc1cnc[nH]1)C(=O)N1CCC[C@H]1C(=O)N[C@@H](Cc1ccccc1)C(=O)O)C(C)C)C(C)C (H-[Sar]RV[Phe(3,5-I2,4-NH2)]VHPF-OH)	2.7		7.68	1
CNCC(=O)N[C@@H](CCCNC(=N)N)C(=O)N[C@H](C(=O)N[C@@H](Cc1ccc([N+]#N)cc1)C(=O)N[C@H](C(=O)N[C@@H](Cc1cnc[nH]1)C(=O)N1CCC[C@H]1C(=O)N[C@@H](Cc1ccccc1)C(=O)O)C(C)C)C(C)C (H-[Sar]RV[Phe(4-N2+)]VHPF-OH)	0.66		7.05	1
CNCC(=O)N[C@@H](CCCNC(=N)N)C(=O)N[C@H](C(=O)N[C@@H](Cc1ccc([N+]#N)cc1)C(=O)N[C@H](C(=O)N[C@@H](Cc1cnc[nH]1)C(=O)N1CCC[C@H]1C(=O)N[C@@H](Cc1ccc([N+]#N)cc1)C(=O)O)C(C)C)C(C)C (H-[Sar]RV[Phe(4-N2+)]VHP[Phe(4-N2+)]-OH)	1.3		7.36	1
CNCC(=O)N[C@@H](CCCNC(=N)N)C(=O)N[C@H](C(=O)N[C@@H](Cc1ccc(N=[N+]=[N-])cc1)C(=O)N[C@H](C(=O)N[C@@H](Cc1cnc[nH]1)C(=O)N1CCC[C@H]1C(=O)N[C@@H](Cc1ccccc1)C(=O)O)C(C)C)C(C)C (H-[Sar]RV[Phe(4-N3)]VHPF-OH)	0.26		6.65	0.75
CNCC(=O)N[C@@H](CCCNC(=N)N)C(=O)N[C@H](C(=O)N[C@@H](Cc1ccc(N=[N+]=[N-])cc1)C(=O)N[C@H](C(=O)N[C@@H](Cc1cnc[nH]1)C(=O)N1CCC[C@H]1C(=O)N[C@@H](Cc1ccc(N=[N+]=[N-])cc1)C(=O)O)C(C)C)C(C)C (H-[Sar]RV[Phe(4-N3)]VHP[Phe(4-N3)]-OH)	0.07		6.12	0.8
CNCC(=O)N[C@@H](CCCNC(=N)N)C(=O)N[C@H](C(=O)N[C@@H](Cc1ccc(N)cc1)C(=O)N[C@H](C(=O)N[C@@H](Cc1cnc[nH]1)C(=O)N1CCC[C@H]1C(=O)N[C@@H](Cc1ccccc1)C(=O)O)C(C)C)C(C)C (H-[Sar]RV[Phe(4-NH2)]VHPF-OH)	15		8.41	1
CNCC(=O)N[C@@H](CCCNC(=N)N)C(=O)N[C@H](C(=O)N[C@@H](Cc1ccc(N)cc1)C(=O)N[C@H](C(=O)N[C@@H](Cc1cnc[nH]1)C(=O)N1CCC[C@H]1C(=O)N[C@@H](Cc1ccc(N)cc1)C(=O)O)C(C)C)C(C)C (H-[Sar]RV[Phe(4-NH2)]VHP[Phe(4-NH2)]-OH)	8.7		8.17	1
CNCC(=O)N[C@@H](CCCNC(=N)N)C(=O)N[C@H](C(=O)N[C@@H](Cc1ccc([N+](=O)[O-])cc1)C(=O)N[C@H](C(=O)N[C@@H](Cc1cnc[nH]1)C(=O)N1CCC[C@H]1C(=O)N[C@@H](Cc1ccccc1)C(=O)O)C(C)C)C(C)C (H-[Sar]RV[Phe(4-NO2)]VHPF-OH)	0			0
CNCC(=O)N[C@@H](CCCNC(=N)N)C(=O)N[C@H](C(=O)N[C@@H](Cc1ccc([N+](=O)[O-])cc1)C(=O)N[C@H](C(=O)N[C@@H](Cc1cnc[nH]1)C(=O)N1CCC[C@H]1C(=O)N[C@@H](Cc1ccc([N+](=O)[O-])cc1)C(=O)O)C(C)C)C(C)C (H-[Sar]RV[Phe(4-NO2)]VHP[Phe(4-NO2)]-OH)	0.06	759000	6.02	0.5
